Shown are actives, neighbours in structure and some others; about 1.4% of the full set was active somewhere.
HIF activator: HIF pathway transcriptional activation; U2OS HRE-luciferase reporter, luminescence; normalized: DMSO 0%, desferrioxamine 100%; activation, % at 7.5 µM (by protocol); hit rate 0.32% among 300,000; AID 1910;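 active = mean activation of at least 10% of the iron chelator positive control signal, with at least half of replicates also reaching 10%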
T cell modulator: modulates CD8 T cell binding to vesicles; 2C CD8+ T cell-vesicle binding, flow cytometry; stronger effect = lower value; response (vesicle binding), % at 7 µM; hit rate 0.068% among 330,000;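 active = response, share of CD8 T cells binding vesicles, and their 90th percentile fluorescence all below set limits, cut at about 80% in these data, passing the limit was not always enough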;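 also: values below 100% mean blocked vesicle binding to the CD8+ T cells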
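Read-out – percent CD8+ FL2 mean versus row control · System – murine 2C transgenic CD8+ T lymphocytes · Times – 1.5 h cell–vesicle binding at 37 °C, then 20 min icy labelling · Control set – naked vesicles low, QL9 vesicles with vehicle high · Detection – cytometric PE anti-B7-1 and Alexa647 anti-CD8 signals after 1% paraformaldehyde fixation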
GASC-1 inh: human JMJD2C demethylase inhibition; Q9H3R0; GST-JMJD2C(1-420) H3K9me3 demethylation, DELFIA europium; inhibition, % at 2.35 µM; hit rate 0.069% among 330,000; AID 2099;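 active = more than half of a compound's replicate wells show inhibition beyond 50%, single wells judged on their own value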;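 also: signal counts dimethyl H3K9 product captured on neutravidin plate; 0% = median of DMSO wells and 100% = 0.3 times that DMSO median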
Target sequence (Q9H3R0 1-420 limits assumed): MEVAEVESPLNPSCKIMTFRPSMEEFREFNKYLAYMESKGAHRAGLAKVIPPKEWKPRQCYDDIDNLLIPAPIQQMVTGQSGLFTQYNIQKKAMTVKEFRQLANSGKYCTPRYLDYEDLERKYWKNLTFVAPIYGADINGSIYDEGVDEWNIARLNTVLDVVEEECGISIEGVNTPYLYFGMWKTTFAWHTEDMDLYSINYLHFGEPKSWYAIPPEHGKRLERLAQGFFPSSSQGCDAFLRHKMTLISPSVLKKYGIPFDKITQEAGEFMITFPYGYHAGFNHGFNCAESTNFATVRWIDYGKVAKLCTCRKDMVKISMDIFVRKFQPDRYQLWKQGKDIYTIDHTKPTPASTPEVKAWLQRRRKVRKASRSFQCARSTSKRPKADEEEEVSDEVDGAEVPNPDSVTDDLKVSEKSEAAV
SUMO Mot1 rescue: inhibitors of SUMOylation pathway: yeast Mot1-301 growth rescue | S. cerevisiae Mot1-301 growth rescue, ATP luminescence, 38.5C; percent above DMSO median, 100 means doubled | AID 2716 | growth rescue, % at 18.8 µM | hit rate 1% among 320,000;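 active = every valid replicate shows activation above 250% relative to neutral control wells; inactive = the rest, any valid replicate at or below 250%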;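 also: OY570 slx delta 5 strain wells were the positive control but not used for scaling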
Mot1 SUMO dose: SUMO pathway inhibitors in yeast Mot1-301 growth; S. cerevisiae Mot1-301 galactose growth, ATP luminescence, 24 h; -100 = growth of slx-deleted rescue strain; AID 493004; 2,300 tested, under 10 active; shares compounds with SUMO Mot1 rescue; growth activity, percent, % at 42 µM;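 active = Signal drops as the depositor expects, and the fitted half-maximal dose is no more than ten times the top valid tested dose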;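 also: more negative values mean stronger growth rescue toward the control strain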
The depositor's hits bear a star; u = inconclusive; x = no result given; + = active, no number; [ ] = dose if it differs, or a comment.

SMILES | HIF activator | T cell modulator | GASC-1 inh | SUMO Mot1 rescue | Mot1 SUMO dose
Cc1ccc(CS(=O)Cc2ccc(C(=O)N3CCN(C4CCCCC4)CC3)o2)cc1 (centres undefined) | 0 | 480 | 4 | 0 | x
O=C(Nc1cccnc1Cl)c1cc2ccccc2o1 | 5 | 244 | -10 | 567* | 0
Nc1cc(=O)[nH]c(SCC(=O)NC2CCCCCCC2)n1 | x | 576 | 4 | -4 | x
CCOCc1nnc(NC(=O)c2cc(OC)c(OC)c(OC)c2)s1 | -1 | 558 | -6 | -5 | x
CC(C(=O)Nc1cccc(S(=O)(=O)N2CCOCC2)c1)N1CCN(C)CC1 (centres undefined) | 0 | 193 | -20 | 1 | x
CC(C)c1ccc(CC(C)C2C3=C(CCCC3=O)OC3=C2C(=O)CCC3)cc1 (centres undefined) | -1 | 216 | 2 | 11 | x
O=C(CSC(=S)N1CCCC1)N/N=C/c1c(O)[nH]c(=S)[nH]c1=O | x | 320 | 2 | 18 | x
COc1ccc(C(=O)CSc2nnc3ccc(-c4ccccn4)nn23)cc1 | 0 | 334 | 16 | 745* | 1
COc1ccc(C(=O)NCC(=O)N/N=C/c2cccc(OC(=O)c3ccco3)c2)cc1OC | 1 | 84 | -2 | 17 | x
Cn1nc(C(C)(C)C)c([N+](=O)[O-])c1C(=O)Nc1ccccc1 | -1 | 242 | -2 | 586* | 0
CCC(=O)OCCNc1cc(Sc2nc3ccccc3s2)c2nonc2c1[N+](=O)[O-] | 0 | 188 | 28 | 143 | x
C[C@H](NC(=O)OC(C)(C)C)C(=O)NCC1CCC(C(=O)N[C@@H](Cc2ccccc2)C(=O)O)CC1 (some centres undefined) | -33 | 502 | -28 | 477* | 1
COc1ccccc1-c1nc2ccccc2nc1-c1ccccc1OC | -1 | 256 | -3 | 395* | 0
Cc1ccc(S(=O)(=O)N2CCCC2C(=O)NCCc2ccccc2)cc1 (centres undefined) | 0 | 354 | 16 | 471* | 0
CC(NC(=O)NC(=O)c1ccc(Cl)cc1Cl)C1CC1 (centres undefined) | 1 | 86 | 15 | -2 | x
O=C(N/N=C\c1cn(-c2ccccc2)nc1-c1ccccc1)c1ccc(Br)o1 | 1 | 250 | -7 | + | -1
O=C(CCCNC(=O)/C(=C/c1ccccc1F)NC(=O)c1ccccc1)OCc1ccccc1 | 0 | 279 | -6 | 496* | 1
C=CCn1c(-c2ccc(OC)cc2)nc2ccccc21 | 2 | 509 | 26 | 396* | 0
C[C@H](CO)N1C[C@H](C)[C@@H](CN(C)S(=O)(=O)c2cccs2)Oc2c(NS(=O)(=O)c3ccccc3)cccc2C1=O | x | 214 | -3 | 7 | x
Oc1ccc(-c2nc(=S)[nH][nH]2)cc1 | x | 243 | -2 | 16 | x
O=C(NNC(=O)C12CC3CC(CC(C3)C1)C2)c1ccccn1 | 0 | 282 | -15 | 998* | 0
CCCCCOC(=O)C1=C(C)Nc2nnnn2C1c1ccccc1Cl (centres undefined) | -2 | 245 | -4 | x | x
COc1ccccc1N1CCN(C(=O)C2CCN(S(=O)(=O)c3ccc(C)cc3)CC2)CC1 | 0 | 282 | 3 | 989* | 0
CC1CCN(C(=O)c2[nH]cnc2C(=O)NCC(=O)OCc2ccccc2)CC1 | -8 | 389 | -11 | 790* | 0
COc1cc(CN2CCC(Oc3cc(C(=O)NC4CC4)ccc3OC)CC2)cc(OC)c1 | -2 | 325 | 12 | 393* | 0
SMILES | HIF activator | T cell modulator | GASC-1 inh | SUMO Mot1 rescue | Mot1 SUMO dose
COc1ccccc1CNC(=O)[C@H](C)NC(=O)C1CCN(C(=O)[C@@H](N)CC(C)C)CC1 | 0 | 365 | u | 618* | 0
O=C(COC(=O)CNC(=O)c1cccc(OC(F)F)c1)NNC(=O)c1ccccc1 | x | 628 | -2 | 12 | x
COC(=O)c1ccc(NC(=O)CSc2nc3ccccc3c(=O)[nH]2)cc1 | 0 | 234 | 1 | 142 | x
O=[N+]([O-])c1ccccc1N/N=C1\CC2CC=CC12 (centres undefined) | 1 | 283 | -32 | -23 | x
Cc1ccc(CNC(=O)CCn2cc(-c3ccc(C)cc3)nc2CCN)cc1 | x | 364 | 49 | + | 0
CSc1ncccc1C(=O)NNC(=O)c1ccc(NS(=O)(=O)c2cccs2)cc1 | 0 | 385 | 8 | -7 | x
CCN(CC)CCCNC(=O)C1c2ccccc2C(=O)N(CCOC)C1c1ccc(F)cc1 (centres undefined) | -1 | 174 | -2 | 691* | 0[21 µM]

Assay outcomes (PubChem BioAssay)
